Test results published in ChEMBL document CHEMBL4613315, “Design of First-in-Class Dual EZH2/HDAC Inhibitor: Biochemical Activity and Biological Evaluation in Cancer Cells” (ACS Med Chem Lett, 2020).

What was measured:
[1] = Cytotoxicity against human RH4 cells assessed as combinational index measured at fraction affected value of 0.45 in presence of vorinostat at 20 uM incubated for 72 hrs by CellTiter-Glo Luminescent cell viability assay; type: functional
In short: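 Viability after 72 h of single-agent or combined treatment with the HDAC inhibitor (0.05–0.25 μM) and the EZH2 inhibitor. EZH2 inhibitor range: U937 5–25 μM; RH4 10–50 μM. Synergy was assessed by combination index and isobologram analysis.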

[2] = biological target: T1, Histone-lysine N-methyltransferase EZH2 (Homo sapiens, UniProt Q15910); experiment: Inhibition of EZH2 in human U937 cells assessed as H3K27me3 level at 50 uM incubated for 96 hrs by Western blot analysis; type: cell-based; conditions: U-937
T1 sequence (Q15910 whole entry, looked up): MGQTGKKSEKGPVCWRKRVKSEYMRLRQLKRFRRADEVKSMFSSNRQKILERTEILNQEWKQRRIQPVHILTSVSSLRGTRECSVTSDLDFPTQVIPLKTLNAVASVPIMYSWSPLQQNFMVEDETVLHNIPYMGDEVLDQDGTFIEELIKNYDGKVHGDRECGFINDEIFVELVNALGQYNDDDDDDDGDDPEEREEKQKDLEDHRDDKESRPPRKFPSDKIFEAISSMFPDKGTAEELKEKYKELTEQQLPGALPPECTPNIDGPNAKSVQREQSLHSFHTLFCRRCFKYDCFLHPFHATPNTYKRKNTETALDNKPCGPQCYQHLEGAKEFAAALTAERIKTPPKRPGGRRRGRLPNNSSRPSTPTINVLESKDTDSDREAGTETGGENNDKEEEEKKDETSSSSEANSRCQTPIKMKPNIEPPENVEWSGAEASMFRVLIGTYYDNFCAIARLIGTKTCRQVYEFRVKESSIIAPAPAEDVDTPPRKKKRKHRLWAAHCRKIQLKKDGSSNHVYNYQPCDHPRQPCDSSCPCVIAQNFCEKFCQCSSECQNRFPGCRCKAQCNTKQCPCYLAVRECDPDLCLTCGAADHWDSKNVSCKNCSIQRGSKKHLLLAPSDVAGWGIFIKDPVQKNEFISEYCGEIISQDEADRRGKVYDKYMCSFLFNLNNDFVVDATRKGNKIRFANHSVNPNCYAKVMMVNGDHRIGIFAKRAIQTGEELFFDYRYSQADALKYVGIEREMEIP

[3] = biological target: T1, Histone-lysine N-methyltransferase EZH2; experiment: Inhibition of EZH2 in human U937 cells assessed as H3K27me3 level at 50 uM in presence of vorinostat incubated for 96 hrs by Western blot analysis (reference value: 1); type: cell-based; conditions: U-937
In short: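 U937 leukemia cells given EZH2 inhibitor 50 μM together with HDAC inhibitor 0.5 μM; Western blot at 96 and 120 h for H3K27me3 or acetyl-H3, actin as loading control; densitometry normalized to loading control then to DMSO vehicle.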

[4] = test system: U-937; experiment: Induction of apoptosis in human U937 cells assessed as early apoptotic cells at 25 uM incubated for 72 hrs by annexin V-FITC staining based flow cytometry (reference value: 3.4 %); type: functional
[5] = test system: U-937; experiment: Induction of apoptosis in human U937 cells assessed as late apoptotic cells at 25 uM incubated for 72 hrs by annexin V-FITC staining based flow cytometry (reference value: 0.7 %); type: functional

Row | SMILES | CI [1] | fold change (FC) [2] | fold change (FC) [3] | Activity [4] [%] | Activity [5] [%]
1 | Cc1cc(C)c(CNC(=O)c2cc(C)n(-c3ccccc3)c2C)c(=O)[nH]1 | 0.49 | 0.9 | 1.1 | – | –
2 | Cc1cc(C)c(CNC(=O)c2cc(C)n(-c3cccc(NC(=O)CCCCCCC(=O)NO)c3)c2C)c(=O)[nH]1 | – | – | – | 23.3 | 1.4
